Results as given in ChEMBL document CHEMBL3853270, “Influence of Birch Bark Triterpenes on Keratinocytes and Fibroblasts from Diabetic and Nondiabetic Donors” (2016).
Activity calls are given as the source filed them. No cut-off for these calls is given here.

Key:
Fibroblast [1] = experiment: Effect on pro-inflammatory related gene expression in non-diabetic young human primary fibroblasts assessed as PTGS2 mRNA levels at 1.96 uM after 6 hrs by qPCR analysis; format: functional
Fibroblast [2] = experiment: Effect on pro-inflammatory related gene expression in diabetic adult human primary fibroblasts assessed as PTGS2 mRNA levels at 9.81 uM after 6 hrs by qPCR analysis; format: functional
[3] = Effect on wound healing activity in non-diabetic adult human primary keratinocytes assessed as upregulation of soluble E-selectin protein levels at 1.96 uM after 24 hrs by bead-based suspension array analysis; format: functional; conditions: Keratinocyte
Fibroblast [4] = experiment: Effect on pro-inflammatory related gene expression in non-diabetic young human primary fibroblasts assessed as IL1R1 mRNA levels at 1.96 uM after 6 hrs by qPCR analysis; format: functional
Fibroblast [5] = experiment: Effect on pro-inflammatory related gene expression in non-diabetic adult human primary fibroblasts assessed as IL1B mRNA levels at 9.81 uM after 6 hrs by qPCR analysis; format: functional
Fibroblast [6] = experiment: Effect on pro-inflammatory related gene expression in non-diabetic adult human primary fibroblasts assessed as IL1R1 mRNA levels at 1.96 uM after 6 hrs by qPCR analysis; format: functional
[7] = Upregulation of wound healing activity related MCP1 protein levels in non-diabetic adult human primary keratinocytes at 1.96 uM after 24 hrs by bead-based suspension array analysis; format: functional; conditions: Keratinocyte
Keratinocyte [8] = experiment: Effect on chemokines related gene expression in diabetic adult human primary keratinocytes assessed as CXCL10 mRNA levels at 9.81 uM after 6 hrs by qPCR analysis; format: functional
Keratinocyte [9] = experiment: Effect on pro-inflammatory related gene expression in non-diabetic adult human primary keratinocytes assessed as IL6 mRNA levels at 9.81 uM after 6 hrs by qPCR analysis; format: functional
[10] = Effect on wound healing activity in diabetic adult human primary fibroblasts assessed as upregulation of soluble VCAM1 protein levels at 1.96 uM after 24 hrs by bead-based suspension array analysis; format: functional; conditions: Fibroblast
[11] = target: Cell division control protein 42 homolog (Homo sapiens) (UniProt P60953); experiment: Activation of Cdc42 in human diabetic primary keratinocytes at 10 nM after 20 mins by immunoblot method
How it was run: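 Keratinocytes from a diabetic adult donor; incubation 3 h for RhoA, 20 min for Cdc42 and Rac1. Lysates made in glycerol/Tris pH 7.4/NaCl/NP-40/MgCl2/PMSF buffer, spun at 4 °C. Active GTP-bound form pulled down on glutathione-sepharose with GST-Rhotekin (RhoA) or GST-PAK (Cdc42, Rac1) for 1 h at 4 °C. Total and pulled-down protein read by immunoblot with ECL; n = 3.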

Keratinocyte [12] = experiment: Effect on antioxidant related gene expression in non-diabetic adult human primary keratinocytes assessed as SOD2 mRNA levels at 1.96 uM after 6 hrs by qPCR analysis; format: functional
Keratinocyte [13] = experiment: Effect on pro-inflammatory related gene expression in non-diabetic young human primary keratinocytes assessed as IL1R1 mRNA levels at 1.96 uM after 6 hrs by qPCR analysis; format: functional
Keratinocyte [14] = experiment: Effect on chemokines related gene expression in non-diabetic young human primary keratinocytes assessed as CXCL10 mRNA levels at 9.81 uM after 6 hrs by qPCR analysis; format: functional
How it was run: (§1)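 Primary human keratinocytes (nondiabetic young or adult, diabetic adult donors) were exposed to compound for 6 h, with 0.1% DMSO as solvent control. Total RNA came from 400 000 cells per sample and was assayed on a Fluidigm Biomark high-throughput qPCR chip. Results are fold change vs solvent control, from 2−4 independent experiments on two donors per group, with SD. Groups were compared by one-way ANOVA with Bonferroni post-test.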

[15] = Effect on wound healing activity in diabetic adult human primary fibroblasts assessed as upregulation of MIF protein levels at 1.96 uM after 24 hrs by bead-based suspension array analysis; format: functional; conditions: Fibroblast
[16] = Effect on wound healing activity in diabetic adult human primary keratinocytes assessed as upregulation of IL1RA protein levels at 1.96 uM after 24 hrs by bead-based suspension array analysis; format: functional; conditions: Keratinocyte
Keratinocyte [17] = experiment: Effect on pro-inflammatory related gene expression in non-diabetic adult human primary keratinocytes assessed as IL1B mRNA levels at 1.96 uM after 6 hrs by qPCR analysis; format: functional
[18] = Effect on wound healing activity in diabetic adult human primary fibroblasts assessed as upregulation of soluble TNFR1 protein levels at 1.96 uM after 24 hrs by bead-based suspension array analysis; format: functional; conditions: Fibroblast
Fibroblast [19] = experiment: Effect on chemokines related gene expression in diabetic adult human primary fibroblasts assessed as IL8 mRNA levels at 1.96 uM after 6 hrs by qPCR analysis; format: functional
Fibroblast [20] = experiment: Effect on pro-inflammatory related gene expression in non-diabetic adult human primary fibroblasts assessed as IL6 mRNA levels at 1.96 uM after 6 hrs by qPCR analysis; format: functional
Fibroblast [21] = experiment: Effect on antiinflammatory related gene expression in non-diabetic adult human primary fibroblasts assessed as SOCS3 mRNA levels at 9.81 uM after 6 hrs by qPCR analysis; format: functional
How it was run: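 Primary dermal fibroblasts from one nondiabetic young, one nondiabetic adult and one diabetic adult donor; 320 000 cells per sample, 6 h at 1.96 or 9.81 μM. RNA measured on a high-throughput qPCR chip. Fold change versus 0.1% DMSO control, four independent experiments, SD, one-way ANOVA with Bonferroni post-test.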

Keratinocyte [22] = experiment: Effect on chemokines related gene expression in non-diabetic young human primary keratinocytes assessed as IL8 mRNA levels at 1.96 uM after 6 hrs by qPCR analysis; format: functional; how it was run: as §1
Fibroblast [23] = experiment: Effect on pro-inflammatory related gene expression in diabetic adult human primary fibroblasts assessed as IL1B mRNA levels at 1.96 uM after 6 hrs by qPCR analysis; format: functional
How it was run: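 Primary human dermal fibroblasts (young or adult nondiabetic, adult diabetic donor) were treated for 6 h against a 0.1% DMSO solvent control. RNA from 320 000 cells per sample was measured by Fluidigm Biomark high-throughput qPCR. Values are fold change relative to solvent control, from four independent experiments, with SD. One-way ANOVA with Bonferroni post-test was applied.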

Fibroblast [24] = experiment: Effect on chemokines related gene expression in non-diabetic young human primary fibroblasts assessed as CCL2 mRNA levels at 1.96 uM after 6 hrs by qPCR analysis; format: functional
Keratinocyte [25] = experiment: Effect on pro-inflammatory related gene expression in non-diabetic adult human primary keratinocytes assessed as IL6 mRNA levels at 1.96 uM after 6 hrs by qPCR analysis; format: functional
Keratinocyte [26] = experiment: Effect on antiinflammatory related gene expression in non-diabetic young human primary keratinocytes assessed as NFKBIA mRNA levels at 9.81 uM after 6 hrs by qPCR analysis; format: functional
Keratinocyte [27] = experiment: Effect on ECM related gene expression in diabetic adult human primary keratinocytes assessed as FBN1 mRNA levels at 9.81 uM after 6 hrs by qPCR analysis; format: functional
How it was run: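 Primary keratinocytes from nondiabetic young and adult and diabetic adult donors; 400 000 cells per sample, 6 h exposure at 1.96 or 9.81 μM. RNA extracted and read on a high-throughput qPCR chip. Results are fold change versus 0.1% DMSO solvent control from 5−7 independent experiments over two donors per group, SD, one-way ANOVA with Bonferroni post-test.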

Sequence of Cell division control protein 42 homolog (Homo sapiens) (P60953 whole entry, looked up): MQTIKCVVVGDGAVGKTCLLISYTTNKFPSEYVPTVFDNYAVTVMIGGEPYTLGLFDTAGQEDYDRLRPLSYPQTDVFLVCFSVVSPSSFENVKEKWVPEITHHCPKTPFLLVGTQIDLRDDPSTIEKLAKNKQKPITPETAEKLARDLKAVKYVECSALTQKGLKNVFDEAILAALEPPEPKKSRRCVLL

C=C(C)[C@@H]1CC[C@]2(CO)CC[C@]3(C)[C@H](CC[C@@H]4[C@@]5(C)CC[C@H](O)C(C)(C)[C@@H]5CC[C@]43C)[C@@H]12 [BETULIN]
fold change (FC) (Fibroblast [1]): 10.9
fold change (FC) (Fibroblast [2]): 2.9
Activity [3]: Active
fold change (FC) (Fibroblast [4]): 3.7
fold change (FC) (Fibroblast [5]): 214
fold change (FC) (Fibroblast [6]): 4.8
Activity [7]: Active
fold change (FC) (Keratinocyte [8]): 12.1
fold change (FC) (Keratinocyte [9]): 24.1
Activity [10]: Active
Activity [11]: Active
fold change (FC) (Keratinocyte [12]): 1.3
fold change (FC) (Keratinocyte [13]): 0.9
fold change (FC) (Keratinocyte [14]): 1.7
Activity [15]: Active
Activity [16]: Active
fold change (FC) (Keratinocyte [17]): 0.8
Activity [18]: Active
fold change (FC) (Fibroblast [19]): 10.8
fold change (FC) (Fibroblast [20]): 278
fold change (FC) (Fibroblast [21]): 24.6
fold change (FC) (Keratinocyte [22]): 9.7
fold change (FC) (Fibroblast [23]): 7.6
fold change (FC) (Fibroblast [24]): 4.3
fold change (FC) (Keratinocyte [25]): 16.2
fold change (FC) (Keratinocyte [26]): 1.6
fold change (FC) (Keratinocyte [27]): 2.5
